# CRFR2-BP ag – CRF-BP/CRF-R2 complex agonism. activation, % at 13.2 µM. hit rate 0.46% among 350,000. HEK293 CRF-R2/CRF-BP, calcium dye fluorescence (FLIPR); percent of saturating CRF peptide response. AID 588473;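 active = activation of at least 50%, plus an integration ratio under a set limit after plate pattern correction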;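 also: plate controls were neutral control wells without compound for no effect and CRF at EC100 for full effect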
# RTF Ca sens inh – cardiac RTF calcium desensitization | P19429+P45379 | IANBD-labeled cardiac RTF, Ca2+ fluorescence | inhibition, % at 7.15 µM | hit rate 0.12% among 340,000 | AID 493244;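 active = inhibition above the mean inhibition of all tested compounds plus 3 SD, cut at about 17% in these data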;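 also: assay run at fixed EC70 calcium of 1.6 mM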
# Tn6 DDE FP – DD(E)-Tn6 binding inhibition, primary FP screen; Fibrin DD(E) TRITC-Tn6 fluorescence polarization displacement; inhibition, % at 8.3 µM; hit rate 0.21% among 370,000;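 active = inhibition above a per-campaign cutoff: mean of compounds within control limits plus 3 SD, cut at about 15% in these data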;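 also: 0% = median of all compound wells on the plate and 100% = blocking peptide control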
# Target sequence (P02675 whole entry, looked up): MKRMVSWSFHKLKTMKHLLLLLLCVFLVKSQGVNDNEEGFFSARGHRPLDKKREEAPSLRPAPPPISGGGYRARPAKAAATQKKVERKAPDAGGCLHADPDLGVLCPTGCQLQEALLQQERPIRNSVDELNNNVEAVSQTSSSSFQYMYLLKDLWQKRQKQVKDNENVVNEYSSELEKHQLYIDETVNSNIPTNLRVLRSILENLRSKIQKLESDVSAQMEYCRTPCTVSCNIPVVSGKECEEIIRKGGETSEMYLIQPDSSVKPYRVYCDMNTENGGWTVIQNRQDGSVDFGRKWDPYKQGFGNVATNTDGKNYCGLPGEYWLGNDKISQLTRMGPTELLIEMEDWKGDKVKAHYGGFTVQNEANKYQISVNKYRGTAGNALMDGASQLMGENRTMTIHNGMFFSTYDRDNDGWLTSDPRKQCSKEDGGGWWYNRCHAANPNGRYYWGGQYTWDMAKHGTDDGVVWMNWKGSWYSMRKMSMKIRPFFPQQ
# CRFR2-BP antag – blocks CRF-induced signaling of the CRF-BP/CRF-R2 complex. HEK293 CRF-R2/CRF-BP, CRF-induced calcium fluorescence. inhibition, % at 11.8 µM. hit rate 0.59% among 350,000;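 active = inhibition of the ligand-induced calcium signal above about 50% at the single tested concentration, limit read from the data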
# Tn7 DDE FP – DD(E)-Tn7 binding inhibition, primary FP screen; hit rate 0.13% among 370,000; AID 720508; FP displacement of FITC-Tn7 peptide from fibrin DD(E); 0% = median of compound wells per plate; P02675; inhibition, % at 8.3 µM;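 active = inhibition above the mean of compounds falling within the control limits plus 3 SD of them, cut at about 14% in these data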;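 also: 0% = plate median of compound wells and 100% = 10 µM Aha-Tn7 peptide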
#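 Measure: % inhibition scaled between sample-field median and high-control FP; Test system: human fibrin DD(E); Quantity: 2 µM final DD(E) protein; Doses: one dose, 8.3 µM nominal; Schedule: compound with protein 10 min, then 3 h after probe, room temperature; Detection: fluorescence polarization; Medium: Tris buffer with calcium and detergent, pH 7.8.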
# cardiac RTF act – increases calcium sensitivity of human cardiac regulated thin filaments | hit rate 0.24% among 340,000 | activation, % at 7.2 µM | IANBD-labeled TnC RTF fluorescence at EC20 calcium; 0% EC20 calcium, 100% full calcium | P19429+P45379;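 active = activation above the mean over all tested compounds plus 3 SD, cut at about 30% in these data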;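 also: rise in fluorescence read as greater calcium sensitivity of cardiac thin filaments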
# * marks the source's active call; other numbers are inactive results; x = no result shown. The list is not random: actives were taken first. Their share in the collection is about 1.4%.
SMILES,CRFR2-BP ag,RTF Ca sens inh,Tn6 DDE FP,CRFR2-BP antag,Tn7 DDE FP,cardiac RTF act
CCOc1cc(/C=C/c2cccc[n+]2C)ccc1O,59*,4,-8,-52,4,3
N#CC(C#N)=C1C=CC=CN1/C(=C\c1ccco1)C(=O)c1ccc(Cl)cc1,61*,-20,-1,-88,-3,1
CC(C)CC(NC(=O)c1ccccc1)C(=O)N/N=C/c1ccco1 (stereo not given),178*,-3,4,-128,4,1
COc1ccc(/C=C2\CC3(OC(=O)c4ccc(F)cc4)CCCN2C3)cc1 (stereo not given),x,x,-8,x,3,x
COc1ccc2c(c1)CC/C(=C\C=C\c1ccccc1OC)C2=O,-1,4,-2,-1,-12,8
Cc1ccc(C(=O)NNC(=S)NC(=O)c2ccc(Cl)cc2Cl)cc1,156*,-14,6,-46,5,-10
N#Cc1ccc(Cn2ccc3ccc(-c4ccc5ccn(C(=O)C6CC6)c5c4)cc32)cc1,x,x,5,x,8,x
CCCC1CCC2(CC1)CCC2OC(=O)Nc1cccc(C(F)(F)F)c1 (stereo not given),x,x,1,x,4,x
O=C(CCCCl)Oc1ccc2cc(-c3ccc4ccccc4n3)c(=O)oc2c1,106*,-15,-7,-94,3,2
O=C(NCc1ccco1)c1sc(=S)n2c1[nH]c(=O)c1ccccc12,55*,2,11,27,5,-3
O=[N+]([O-])c1cccnc1Sc1ccc(Cl)cc1,-3,-3,7,61*,2,1
CC(C)CNC(=O)C1(C)CCCN1Cc1ccc(OC(F)(F)F)cc1 (stereo not given),x,x,-3,x,2,x
CCOc1ccccc1NC(=O)C1CCCN1S(=O)(=O)c1ccccc1C(F)(F)F (stereo not given),0,-5,-2,82*,6,-3
O=C(Nc1nnc(-c2ccccc2Cl)o1)c1ccc(S(=O)(=O)N2CCCCCC2)cc1,54*,x,x,-11,x,x
COc1ccccc1S(=O)(=O)N1CCn2cccc2C1C (stereo not given),2,-3,-3,103*,-1,6
CNc1ncn(-c2c(C)cccc2C)c(=O)n1,x,x,-5,x,-10,x
Cc1ccccc1NC(=O)c1cc(S(=O)(=O)c2ccccc2)ccc1Cl,-3,-3,-6,9,-3,7
Cc1cc(C)c(S(=O)(=O)N2C[C@H]3CON(C)[C@H]3C[C@H]2c2ccc(-n3ccnc3)cc2)c(C)c1,x,x,5,x,4,x
CNC(=O)C1CCN(S(=O)(=O)c2c(C)noc2/C=C/c2ccc(OC)cc2)CC1,54*,-5,-4,-54,9,6
Nc1[nH]c(C(=O)c2ccccc2)c(-c2cccc3ccccc23)c1C(=O)c1c(-c2ccccc2)[nH]c2ccccc12,x,x,-2,x,5,x
COc1ccc(-n2c(SCC(=O)Nc3ccc(OCc4ccccc4)cc3)nnc2-c2ccc(C)cc2)cc1,x,x,5,x,-4,x
CCOC1=C/C(=C/c2c(N)n3nc(CC(=O)N4CCCCC4)sc3nc2=O)C=CC1=O,57*,4,0,-68,-1,2
COc1ccc(CN2CCCCC2C)c(C)c1C (stereo not given),21,-2,-2,-16,-1,1
COC(=O)C1=C(N)c2c(F)cccc2C1(C#N)c1ccccc1 (stereo not given),-2,-13,-2,58*,0,2
O=C(NC(=S)Nc1ccccn1)c1cc(-c2ccccc2)nc2ccccc12,-1,2,2,-22,-4,1
SMILES,CRFR2-BP ag,RTF Ca sens inh,Tn6 DDE FP,CRFR2-BP antag,Tn7 DDE FP,cardiac RTF act
CCCCc1ccc(NC(=S)Nc2cccnc2)cc1,-2,-8,1,53*,-4,4
O=c1cc(CN2CCc3ccccc32)nc2sccn12,1,1,7,-9,-3,-6
CCCNC(=O)c1cc(C2CCCN(C(=O)C3CCCCC3)C2)on1 (stereo not given),x,x,-6,x,-2,x
Nc1ccc(S(N)(=O)=O)cc1N,1,-9,3,-13,3,30*
O=C(COc1cccc(Cl)c1)NNC(=S)Nc1ccccc1,-3,-8,6,14,-11,1
CCCCCN(C(=O)Cc1c(C)n(CCCCC)c2ccccc12)c1ccc(Oc2cccnc2)c(C)c1,x,x,-7,x,4,x
Clc1ccc(-c2nnc3n2N=C(c2ccc(-c4ccccc4)cc2)CS3)cc1,x,x,-9,x,-1,x
Nc1c(C(=O)c2ccccc2)sc2nsc(SCCN3CCOCC3)c12,69*,x,5,-92,4,x
Cc1ccc2nc(/C(C#N)=C\c3cc(C)n(-c4cccc([N+](=O)[O-])c4)c3C)[nH]c2c1,-2,1,-11,-4,-6,1
CCCCn1nnnc1C(c1cc2ccccc2o1)N(CCC#N)Cc1ccccc1 (stereo not given),x,x,10,x,6,x
Cc1cccc(-n2c(C)cc(/C=C3\C(=N)N4N=C(CC(C)C)SC4=NC3=O)c2C)c1,71*,3,4,-59,8,3
CC1=NN(c2ccccc2)C(=O)/C1=C\C=C1/N(C)c2ccccc2C1(C)C,52*,-14,5,-32,-5,5
O=c1c(Sc2ccccc2)c(C(F)(F)F)[nH]n1-c1ccccc1,4,-3,-1,81*,-1,0
O=C(CC(CC(=O)c1ccccc1)c1ccncc1)c1ccccc1,-3,2,-7,86*,7,-8
O=C(O)c1cnn(-c2nc(-c3ccc(Cl)c(Cl)c3)cs2)c1C(F)(F)F,-2,2,11,50*,7,1
CC(C)N1CC=C2C(C#N)=C(N)C(C#N)(C#N)C(c3ccccc3)C2C1 (stereo not given),90*,-77,11,-27,8,46*
CC1CCCCN1S(=O)(=O)c1ccc(C(=O)Nc2nnc(-c3ccccc3Cl)o2)cc1 (stereo not given),23,-1,0,43,3,9
O=C(CCl)N1c2ccccc2Oc2ccc3ccccc3c21,41,-295,39*,-88,16*,226*
Cc1ccc(NC(=O)CC2SC(=O)N(c3ccccc3)C2=O)cc1 (stereo not given),2,-10,11,89*,4,5
O=C(Nc1nc2ncccn2c1-c1ccc(F)cc1)C1CC1,x,x,-8,x,0,x
CC1(Oc2ccc(CC#N)cc2)CCN(Cc2ccc(-n3ccnc3)cc2)C1 (stereo not given),x,x,-2,x,-12,x
O=C1CC(N(CCc2ccccc2)C(=S)Nc2ccccc2)C(=O)N1c1ccccc1 (stereo not given),5,1,-8,-16,-1,5
O=C1C(=Cc2ccc(Br)o2)C(=O)c2ccccc21,1,33*,x,15,x,-36

# Screens: PubChem BioAssay, several laboratories
